# High-throughput results from PubChem.
# RGS4 block: human RGS4 inhibition; B-score at 10 µM; hit rate 0.45% among 310,000; AID 463165; HEK293 M3R/RGS4 inducible, Fluo-4 calcium flux; stronger effect = higher value; triggered by carbachol at its EC20;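 active = B-score, a plate-corrected calcium signal, over three deviations above library mean, with baseline fluorescence within five deviations of library mean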;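 note: RGS4 expression induced by doxycycline in cells with stable M3 receptor; B-score is computed from the integrated fluorescence ratio over baseline after carbachol; higher B-score means a larger calcium signal and so more RGS4 inhibition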
# Target sequence (P49798 whole entry, looked up): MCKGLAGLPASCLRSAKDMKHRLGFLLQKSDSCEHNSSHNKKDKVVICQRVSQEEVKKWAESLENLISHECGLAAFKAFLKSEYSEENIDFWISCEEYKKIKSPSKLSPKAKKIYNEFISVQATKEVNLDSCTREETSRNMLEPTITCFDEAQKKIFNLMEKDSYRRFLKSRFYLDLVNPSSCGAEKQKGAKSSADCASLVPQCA
# MrgX1 antag: blocks BAM8-22 activation of human MrgX1 receptor; Q96LB2; MRGX1-HEK293 calcium flux, Fluo-4, BAM8-22 antagonism; stronger effect = lower value; B-score at 10 µM; hit rate 1.3% among 310,000;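 active = calcium-response B-score plate-corrected more than 3 library SD below zero, starting fluorescence within 5 deviations, no agonist response on first addition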;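 note: peak minus trough fluorescence over baseline after final BAM8-22 challenge near maximal dose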
# Target sequence (Q96LB2 whole entry, looked up): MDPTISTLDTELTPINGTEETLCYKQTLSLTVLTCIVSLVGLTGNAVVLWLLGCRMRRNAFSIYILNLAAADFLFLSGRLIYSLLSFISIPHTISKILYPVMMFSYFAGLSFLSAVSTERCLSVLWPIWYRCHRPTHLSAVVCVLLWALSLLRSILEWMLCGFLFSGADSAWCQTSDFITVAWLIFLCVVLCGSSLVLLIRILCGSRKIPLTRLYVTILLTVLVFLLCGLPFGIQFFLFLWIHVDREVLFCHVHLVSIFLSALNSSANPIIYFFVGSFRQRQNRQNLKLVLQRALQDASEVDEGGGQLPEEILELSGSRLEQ
# RGS4 pot: RGS4 potentiation or activation | HEK293 M3R/inducible RGS4, carbachol calcium flux Fluo4; stronger effect = lower value | B-score at 10 µM | hit rate 0.92% among 310,000 | AID 463111;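 active = B-score of the integrated calcium signal more than 4 SD below the library mean, with starting fluorescence not abnormally high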;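 note: negative B-score means reduced calcium response which marks RGS4 activation or potentiation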
#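 Detection: kinetic calcium fluorescence imaging with Fluo4-AM dye, 2 µM / Material: HEK293 cells with stable M3R and inducible RGS4 / Schedule: recording 10 s baseline at 1 Hz, 100 s post-agonist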
# MrgX1 allo act: allosterically activates human MrgX1 receptor signaling. Q96LB2. MrgX1-HEK293, Fluo-4 calcium flux, FDSS; stronger effect = higher value. B-score at 10 µM. hit rate 0.63% among 310,000;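 active = plate-corrected calcium response at least 3 library SD above typical, normal starting fluorescence, not activating the receptor alone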;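 note: compound read alongside a low EC10 to EC30 dose of BAM8-22 agonist; peak minus trough fluorescence over baseline measured at the second addition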
# MrgX1 agonist: human MrgX1 receptor agonism, primary screen; MrgX1-HEK293 cells, Fluo-4 calcium fluorescence, agonist mode; stronger effect = higher value; B-score at 10 µM; hit rate 0.44% among 310,000; Q96LB2; AID 588627;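 active = calcium response B-score plate-corrected fluorescence ratio at least 3 library SD, with starting fluorescence B-score inside 5 SD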
#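 times = overnight plating, then 30 min 37 °C plus 30 min room-temperature dye loading | assay system = stable human MrgX1 HEK293 cell line | input = fifteen thousand cells per well | signal = kinetic calcium dye fluorescence, Fluo-4 NW | dosing = compound delivered in addition one of three | read-out = B-scored fluorescence response ratio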
# RGS4 block valid: validation of RGS4 inhibitors. shares compounds with RGS4 block. HEK293 M3R/RGS4, carbachol calcium Fluo-4 fluorescence; carbachol added at its EC20; 0 = buffer wells, 100 = carbachol control. calcium response, % at 10 µM. hit rate 65% among 1,700;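 active = duplicate-averaged calcium response above the buffer-only control mean plus 5 SD of those controls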;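 note: integrated fluorescence ratio F max minus min over baseline F0; higher response in RGS4-induced cells means RGS4 inhibition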
# RGS4 uninduced: checks RGS4 inhibitor effects in non-induced HEK293 M3R cells; shares compounds with RGS4 block; carbachol calcium Fluo-4; submaximal (EC20) carbachol stimulus; buffer wells 0%, carbachol control wells 100%; activity (percent), % at 10 µM; hit rate 20% among 1,900; AID 493000; call rule not given here;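 note: RGS4 induction absent so cells express M3R without RGS4; higher means more calcium signal and flags a non-specific hit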
# RGS4 inh ctr2: second RGS4 inhibitor counter-screen in uninduced cells lacking carbachol; hit rate 22% among 1,900; shares compounds with RGS4 block; calcium response (agonist-mode artifact), % at 10 µM; HEK293 M3R/RGS4 non-induced, Fluo-4 calcium, no carbachol; normalised: buffer wells 0%, carbachol wells 100%;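 active = duplicate-averaged calcium rise in uninduced cells above buffer wells' mean plus 5 SD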
# * = called active by the depositor; i = inactive; / = not tested or not shown. An excerpt weighted towards active compounds, which were near 3.5% of everything screened.
SMILES,RGS4 block,MrgX1 antag,RGS4 pot,MrgX1 allo act,MrgX1 agonist,RGS4 block valid,RGS4 uninduced,RGS4 inh ctr2
NC(=O)c1nsc(C(=O)N(c2ccc(F)cc2)C(C(=O)NCC2CCCO2)c2c[nH]c3ccccc23)c1N (stereo not drawn),i,i,i,i,i,/,/,/
CC(=O)N(C)Cc1ccc(C(=O)CCl)cc1,11*,i,i,i,i,22%*,i,21%*
CC(c1ccccc1)C1CC(=O)N(Cc2ccco2)C1=O (stereo not drawn),i,i,i,i,i,/,/,/
O=C(NNc1nc(=O)c2cccnc2s1)c1ccccc1O,5.2*,i,i,i,i,18%*,i,i
O=C(Cn1nnc2ccccc21)OCC(=O)c1ccc(F)cc1,i,i,i,i,i,/,/,/
CCCC(=O)Nc1cccc(NC(=O)c2ccc3c(c2)OCO3)c1,i,i,i,i,i,i,i,i
O=C(NCCCN1CCCC1=O)c1c(O)nc2sccn2c1=O,i,i,i,i,i,/,/,/
Cc1cccc(Nc2nc(N3CCCC3)nc(N3CCCC3)n2)c1,i,i,i,i,i,i,i,i
CCN(Cc1ccncc1)Cc1c(O)ccc2cc(Br)ccc12,4.8*,/,i,/,/,i,i,i
COc1ccc2c(c1)OC(c1ccccc1)(C(F)(F)F)NC2=O (stereo not drawn),i,i,i,i,i,/,/,/
COc1cccc(/C=C(/C(=O)OCC(=O)NC2CCCCCCC2)c2ccccc2)c1,5*,i,i,i,i,i,i,7.0%*
COc1ccc(-c2cc(C(=O)Nc3cc(C)nn3-c3ccccc3)no2)cc1OC,i,i,i,i,i,/,/,/
Cc1onc(-c2ccccc2)c1C(=O)NC(=S)NNC(=O)c1ccc(O)cc1O,i,i,i,i,i,/,/,/
Cc1ccc(C)c(-c2nnc(NC(=O)Cc3ccc(F)cc3)o2)c1,i,i,i,i,i,/,/,/
O=C(Cn1ccc(C(F)(F)F)n1)N=Nc1c(O)[nH]c2ccccc12,i,i,i,i,i,/,i,i
CCNc1ccc(C(=O)OCC)cc1NC(=O)c1cccc(N(C)C)c1,i,i,i,i,i,/,/,/
CCC(=O)Nc1ccc(S(=O)(=O)N2CCc3ccccc32)cc1,i,i,i,i,i,/,/,/
O=C(CC1Nc2cccc3cccc(c23)NC1=O)Nc1ccccc1 (stereo not drawn),i,i,i,i,i,/,i,i
O=C(CC1C(=O)NCCN1C(=O)Nc1ccc(Cl)cc1)Nc1ccc(F)cc1 (stereo not drawn),5.6*,i,i,i,i,23%*,37%*,12%*
Cc1ccc(C(=O)COC(=O)CCCC(=O)Nc2cc(C(F)(F)F)ccc2Cl)cc1C,i,i,i,i,i,/,/,/
CC(C)C(=O)N1CCN(c2nc(-c3ccc(Cl)cc3)cs2)CC1,5.5*,i,i,i,i,18%*,i,i
CN(C)c1ccc(N=Cc2ccco2)cc1,/,i,/,i,i,/,/,/
Cc1nn2c(-c3ccccc3)ccnc2c1Br,i,i,i,i,i,i,i,i
CC(=O)c1cccc(NC(=O)CSc2ncc(C(=O)Nc3ccccc3)c(=O)n2C)c1,i,i,i,i,i,/,39%*,i
COc1ccc(NC(=O)/C(Cl)=C(/Cl)S(=O)(=O)Cc2ccccc2)cn1,18*,/,i,/,/,69%*,48%*,15%*
SMILES,RGS4 block,MrgX1 antag,RGS4 pot,MrgX1 allo act,MrgX1 agonist,RGS4 block valid,RGS4 uninduced,RGS4 inh ctr2
Fc1ccc(-c2[nH]ncc2CN2CCN(c3ccc(F)cc3)CC2)cc1,6.9*,i,i,i,i,22%*,50%*,i
Cc1ccccc1CC1(CO)CCCN(C(=O)c2ccccc2N(C)C)C1 (stereo not drawn),i,i,i,i,i,/,/,/
Cc1nnnn1/C(=C\c1ccccc1)C(=O)OCC(=O)NC1CCCCC1,6.4*,i,i,i,i,12%*,i,9.0%*
O=c1cc(N2CCCCC2)c(-c2ccccc2)nn1Cc1cccc(Cl)c1,i,i,i,i,i,/,/,/
O=C(O)c1ccc2c(=O)n3c(nc2c1)/C(=C/c1cccc(O)c1)CC3,i,i,i,i,i,/,/,/
CCOc1ccc(-c2c(C(=O)N/N=C/c3ccc(OC(C)C)cc3)nnn2-c2nonc2N)cc1,i,i,i,i,i,/,i,i
Cc1c(C(=O)N(C)C2CCCCC2)sc2ncnc(N3CCN(c4ccccc4F)CC3)c12,i,i,i,i,i,/,/,/
Cc1ccc2cc(CN(C(=O)c3ccco3)c3ccccc3)c(=O)[nH]c2c1,5.4*,i,i,i,i,i,i,i
COc1ccc(/C=C/C(=O)c2ccc3c(c2)OCCO3)cc1[N+](=O)[O-],8.1*,i,i,i,i,6.0%*,i,i
CC(C)CC(=O)O/N=C1\C(=O)N(c2ccccc2)c2ccccc21,i,i,i,i,i,/,/,/
COc1ccc(C(=O)NC2CCN(C(=O)Nc3ccccc3Cl)CC2)cc1,i,i,i,i,i,/,/,/
COc1cc(C2(c3ccc(O)c(OC)c3)C(=O)N(C)c3ccc(Br)cc32)ccc1O,5.7*,i,i,i,i,12%*,i,i
CC(/C=N/n1c(-c2ccncc2)n[nH]c1=S)=C\c1ccco1,i,i,i,i,i,/,/,/
N#CCCN(Cc1ccccc1)C(=O)c1nccnc1C(=O)O,i,i,i,i,i,/,/,/
COCCCNC(=S)N(CCO)Cc1cc2cc3c(cc2[nH]c1=O)OCO3,i,i,i,i,i,i,i,i
